The nature of data set [1]: Drug level in Sprague-Dawley rat hepatic S9 fraction treated with 25 uM VU0409106 by LC-MS/MS analysis in presence of 100 uM allopurinol xanthine oxidase inhibitor. The data set is classed as ADME, tissue-based, Liver. In short, it runs like this: (§1)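 Hepatic S9 (5 mg/ml) in 0.1 M potassium phosphate pH 7.4 with 3 mM MgCl2 and 25 µM substrate, 37°C, 1 h under ambient oxygen; NADPH (2 mM) added in select runs. Reactions started by adding substrate. Protein precipitated with 2 volumes MeCN and the supernatant dried under nitrogen, reconstituted in 85:15 10 mM ammonium formate (pH 4.1)-MeCN, then analysed by LC-MS.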

Data set [2] has as its system Plasma. Kind of data set: Drug level in Sprague-Dawley rat plasma treated with 56.6 mg/kg, ip VU0409106 single dose by LC-MS/MS analysis. The conditions noted are these: in vivo. Also on record: dose 56.6 mg/kg, route intraperitoneal. Type of data set: ADME, organism-based. Summed up:
(§2)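 Male Sprague-Dawley rats given a single intraperitoneal dose of 56.6 mg/kg. Plasma extracted with 2 volumes acetonitrile and centrifuged; metabolites profiled by LC-MS/MS.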

Data set [3] deals with Plasma. Kind of data set: Retention time in Sprague-Dawley rat plasma treated with 56.6 mg/kg, ip VU0409106 single dose. The conditions noted are these: in vivo. Type of data set: ADME, organism-based. Also on record: dose 56.6 mg/kg, route intraperitoneal. Summed up:
as §2

The nature of data set [4]: Drug level in Sprague-Dawley rat hepatic S9 fraction treated with 25 uM VU0409106 by LC-UV-MS analysis. Type of data set: ADME, tissue-based, Liver. In short, it runs like this: as §1
Data set [5] relates to Hepatocyte. The data set is described as follows: Drug level in Sprague-Dawley rat cryopreserved hepatocytes treated with 25 uM VU0409106 by LC-UV-MS analysis. The data set is classed as ADME, cell-based.
Data set [6] in a line: Drug level in Sprague-Dawley rat hepatic S9 fraction treated with 3-fluoro-N-(4-methylthiazol-2-yl)-5-(6-oxo-1,6-dihydropyrimidin-5-yloxy)benzamide by LC-MS/MS analysis in presence of 100 uM allopurinol xanthine oxidase inhibitor. Type of data set: ADME, tissue-based, Liver.
A short description of data set [7]: Drug level in human hepatic S9 fraction treated with 25 uM VU0409106 by LC-UV-MS analysis. Type of data set: ADME, tissue-based, Liver. Summed up: as §1
Data set [8] in a line: Drug level in cynomolgus monkey hepatic S9 fraction treated with 25 uM VU0409106 by LC-UV-MS analysis. Type of data set: ADME, tissue-based, Macaca fascicularis, Liver. Summed up: as §1
Data set [9] can be described thus: Drug level in cynomolgus monkey cryopreserved hepatocytes treated with 25 uM VU0409106 by LC-MS/MS analysis. Type of data set: ADME, cell-based, Macaca fascicularis, Hepatocyte. Summed up:
(§3)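 Pooled cryopreserved hepatocytes (2 × 10^6 cells/ml) in Krebs-Henseleit buffer, 25 µM substrate, 37°C for 4 h. Rat donors were 14 males, cynomolgus 4 males, human 20 mixed gender. Cells precipitated with 2 volumes MeCN, centrifuged at 4°C; supernatant dried under nitrogen, reconstituted in 15% aqueous MeCN for LC-MS.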

Data set [10] relates to Hepatocyte. Kind of data set: Drug level in human cryopreserved hepatocytes treated with 25 uM VU0409106 by LC-MS/MS analysis. Type of data set: ADME, cell-based. In short, it runs like this: as §3
In data set [11] the test system is Hepatocyte. The data set is described as follows: Drug level in human cryopreserved hepatocytes treated with 25 uM VU0409106 by LC-MS/MS analysis in presence of 1-ABT pan-450 inactivator. Type of data set: ADME, cell-based. Summed up: as §3
For data set [12], the system named is Hepatocyte. The data set is described as follows: Drug level in Sprague-Dawley rat cryopreserved hepatocytes treated with 25 uM VU0409106 by LC-MS/MS analysis in presence of 1-ABT pan-450 inactivator. Type of data set: ADME, cell-based.

The structures appear in SMILES notation.

`Cc1csc(NC(=O)c2cc(F)cc(Oc3c[nH]c(=O)[nH]c3=O)c2)n1`: the Drug metabolism result in data set [1] was “metabolite_not_detected”; in the data set on Plasma [2] it was “metabolite_detected”; in [4] it was “metabolite_detected”; in the data set with Hepatocyte [5], “metabolite_detected”; in data set [6], “metabolite_not_detected”; in [7], “metabolite_detected”. Also, the Drug metabolism result in data set [8] is “metabolite_detected”. Besides, in the data set on Plasma [3], the Retention_time amounted to 12.3 min.

Regarding `Cc1csc(NC(=O)c2cc(O)cc(Oc3c[nH]c(=O)[nH]c3=O)c2)n1`, the Drug metabolism result in the data set with Plasma [2] was “metabolite_detected”; in data set [9], “metabolite_detected”; in the data set with Hepatocyte [5] it was “metabolite_detected”; in the data set on Hepatocyte [10], “metabolite_detected”; in data set [7], “metabolite_detected”; in the data set with Hepatocyte [11] it was “metabolite_not_detected”. The Drug metabolism entry in the data set with Hepatocyte [12] is listed as “metabolite_not_detected”; in [8], “metabolite_detected”. Further, the Retention_time with Plasma [3] was 13.4 min.
